Results as given in ChEMBL document CHEMBL1141973, “6'-Methylpyrido[3,4-b]norhomotropane: synthesis and outstanding potency in relation to the alpha4beta2 nicotinic receptor pharmacophore model” (Bioorg Med Chem Lett, 2005).

Assays:
Type in all cases: cell-based
[1] = Dissociation constant for nicotinic acetylcholine receptor alpha4-beta2 of mouse M10 cells; n=3
Procedure, shortened: (§1)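 α4β2 receptor immunoisolated with mAb 270 from mouse fibroblast M10 cells. Competition binding against (−)-[³H]nicotine at 7 nM. Ki was obtained from IC50 by Cheng–Prusoff, Ki = IC50/(1 + [L]/KD), with KD 3.8 nM.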

[2] = biological target: T1, Neuronal acetylcholine receptor subunit alpha-7 (Homo sapiens, UniProt P36544); test: Dissociation constant for nicotinic acetylcholine receptor alpha 7 from human neuroblastoma SH-SY5Y cells; n=3
[3] = Binding affinity for nicotinic acetylcholine receptor alpha4-beta2 from mouse M10 cells; n=3; procedure, shortened: as §1
[4] = biological target: T1, Neuronal acetylcholine receptor subunit alpha-7; test: Binding affinity for nicotinic acetylcholine receptor alpha 7 from human neuroblastoma SH-SY5Y cells; n=3

T1 sequence (P36544 whole entry): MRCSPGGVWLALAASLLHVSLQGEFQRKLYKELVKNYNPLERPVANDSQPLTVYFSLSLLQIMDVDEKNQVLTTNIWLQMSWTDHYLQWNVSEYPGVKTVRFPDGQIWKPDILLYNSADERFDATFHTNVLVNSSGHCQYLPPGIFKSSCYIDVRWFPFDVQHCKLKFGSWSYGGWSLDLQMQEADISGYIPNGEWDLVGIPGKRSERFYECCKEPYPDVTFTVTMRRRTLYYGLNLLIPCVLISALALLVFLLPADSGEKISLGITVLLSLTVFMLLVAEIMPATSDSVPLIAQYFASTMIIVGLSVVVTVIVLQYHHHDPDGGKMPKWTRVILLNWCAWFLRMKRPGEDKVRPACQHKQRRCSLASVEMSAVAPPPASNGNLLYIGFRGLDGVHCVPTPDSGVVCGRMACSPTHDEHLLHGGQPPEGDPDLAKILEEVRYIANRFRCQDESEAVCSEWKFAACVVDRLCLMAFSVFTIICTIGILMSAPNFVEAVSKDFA

Structure (SMILES) | Kd [1] | Kd [2] | Ki [3] | Ki [4]
Clc1ccc(C2CC3CCC2N3)cn1 (racemic) [EPIBATIDINE] | 0.00308 µM | 0.00106 µM | 0.035 nM | 
CN1CCC[C@@H]1c1cccnc1 [R-NICOTINE] | 0.0038 µM |  | 2.5 nM | 
c1cc2c(cn1)C1CCC(CC2)N1 (racemic) | 0.00308 µM | 0.00106 µM | 1.3 nM | > 100 µM
Cc1cc2c(cn1)C1CCC(CC2)N1 (racemic) | 0.00039 µM | 0.00106 µM | 0.39 nM | ~1000 µM
c1cncc([C@@H]2CCCN2)c1 (racemic) [NORNICOTINE] |  | 0.00106 µM | 14 nM | 138 µM
